We go through one compound from ChEMBL document CHEMBL1136923, “Highly potent, orally available anti-inflammatory broad-spectrum chemokine inhibitors” (J Med Chem, 2009).

The target of data set [1] is C-C chemokine receptor type 2 (Homo sapiens) (UniProt P41597). The experiment in a line: Antagonist activity at CCR2 in human THP1 cells assessed as inhibition of CCL2-induced chemotaxis at 0.1 nM after 2 hrs by microtiter format trans-well migration assay. The class given is functional, cell-based. Conditions: THP-1. The essentials:
(§1)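 Microtiter trans-well migration assay in Gey's balanced salt solution with 1 mg/mL endotoxin-free BSA, no fetal calf serum. Migration ran 2 h at 37 °C. Compounds dissolved in DMSO and added to both top and bottom compartments, final DMSO 1%.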

For data set [2], the target named is T1, C-C chemokine receptor type 1 (Homo sapiens) (UniProt P32246).
T1 sequence (whole entry): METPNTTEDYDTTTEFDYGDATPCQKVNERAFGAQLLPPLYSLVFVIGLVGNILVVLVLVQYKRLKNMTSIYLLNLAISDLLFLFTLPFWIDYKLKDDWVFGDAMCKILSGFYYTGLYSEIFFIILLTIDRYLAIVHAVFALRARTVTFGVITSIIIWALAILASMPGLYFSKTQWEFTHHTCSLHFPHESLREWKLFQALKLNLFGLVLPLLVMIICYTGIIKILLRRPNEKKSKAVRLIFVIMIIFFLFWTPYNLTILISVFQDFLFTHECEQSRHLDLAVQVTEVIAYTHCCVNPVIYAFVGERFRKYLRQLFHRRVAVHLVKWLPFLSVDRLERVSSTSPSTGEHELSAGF
Description: Antagonist activity at CCR1 in human THP1 cells assessed as inhibition of CCL3-induced chemotaxis at 1000 nM after 2 hrs by microtiter format trans-well migration assay. Format: functional, cell-based. The following applies: THP-1. The method, boiled down:
as §1

For data set [3], the target named is T1, C-C chemokine receptor type 1 (Homo sapiens). Description: Antagonist activity at CCR1 in human THP1 cells assessed as inhibition of CCL3-induced chemotaxis at 0.1 nM after 2 hrs by microtiter format trans-well migration assay. The class given is functional, cell-based. The following applies: THP-1. The method, boiled down:
as §1

In data set [4] the target is C-C chemokine receptor type 5 (Homo sapiens) (UniProt P51681). The experiment in a line: Antagonist activity at CCR5 in human THP1 cells assessed as inhibition of CCL5-induced chemotaxis at 1000 nM after 2 hrs by microtiter format trans-well migration assay. The class given is functional, cell-based. The following applies: THP-1. The method, boiled down:
as §1

For data set [5] the target is unchanged. The experiment in a line: Antagonist activity at CCR5 in human THP1 cells assessed as inhibition of CCL5-induced chemotaxis at 100 nM after 2 hrs by microtiter format trans-well migration assay. Format: functional, cell-based. The following applies: THP-1. The essentials:
as §1

For data set [6] the target is unchanged. Description: Antagonist activity at CCR5 in human THP1 cells assessed as inhibition of CCL5-induced chemotaxis at 1 nM after 2 hrs by microtiter format trans-well migration assay. The class given is functional, cell-based. Conditions: THP-1. The method, boiled down: as §1
Data set [7] has the same target. The experiment in a line: Antagonist activity at CCR5 in human THP1 cells assessed as inhibition of CCL5-induced chemotaxis at 0.1 nM after 2 hrs by microtiter format trans-well migration assay. The following applies: THP-1. Format: functional, cell-based. The essentials: as §1
The target in data set [8] is C-X-C chemokine receptor type 4 (Homo sapiens) (UniProt P61073). The experiment in a line: Antagonist activity at CXCR4 in human THP1 cells assessed as inhibition of CXCL12-induced chemotaxis at 10 nM after 2 hrs by microtiter format trans-well migration assay. Conditions: THP-1. The class given is functional, cell-based. The method, boiled down: as §1
Sequence of C-X-C chemokine receptor type 4 (Homo sapiens) (P61073 whole entry): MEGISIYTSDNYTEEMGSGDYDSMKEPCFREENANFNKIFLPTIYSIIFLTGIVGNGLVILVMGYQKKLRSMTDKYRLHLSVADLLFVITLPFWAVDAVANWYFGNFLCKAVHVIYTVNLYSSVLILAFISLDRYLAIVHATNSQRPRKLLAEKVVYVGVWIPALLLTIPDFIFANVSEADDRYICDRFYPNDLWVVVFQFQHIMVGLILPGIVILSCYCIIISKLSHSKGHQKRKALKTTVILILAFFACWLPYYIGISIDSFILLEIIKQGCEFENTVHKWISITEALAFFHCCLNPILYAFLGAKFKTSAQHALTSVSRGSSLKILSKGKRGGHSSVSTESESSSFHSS
The nature of data set [9]: Antagonist activity at Interleukin-8 receptor in human PMNC assessed as inhibition of CXCL8-induced chemotaxis at 1 nM after 2 hrs by microtiter format trans-well migration assay. Format: functional. The method, boiled down:
as §1

Data set [10] is described as follows: Antagonist activity at Interleukin-8 receptor in human PMNC assessed as inhibition of CXCL8-induced chemotaxis at 0.1 nM after 2 hrs by microtiter format trans-well migration assay. Format: functional. The essentials: as §1
The nature of data set [11]: Antagonist activity at Interleukin-8 receptor in human PMNC assessed as inhibition of CXCL8-induced chemotaxis at 0.01 nM after 2 hrs by microtiter format trans-well migration assay. The class given is functional. The essentials:
as §1

In data set [12] the target is T2, C5a anaphylatoxin chemotactic receptor 1 (Homo sapiens) (UniProt P21730).
T2 sequence (whole entry): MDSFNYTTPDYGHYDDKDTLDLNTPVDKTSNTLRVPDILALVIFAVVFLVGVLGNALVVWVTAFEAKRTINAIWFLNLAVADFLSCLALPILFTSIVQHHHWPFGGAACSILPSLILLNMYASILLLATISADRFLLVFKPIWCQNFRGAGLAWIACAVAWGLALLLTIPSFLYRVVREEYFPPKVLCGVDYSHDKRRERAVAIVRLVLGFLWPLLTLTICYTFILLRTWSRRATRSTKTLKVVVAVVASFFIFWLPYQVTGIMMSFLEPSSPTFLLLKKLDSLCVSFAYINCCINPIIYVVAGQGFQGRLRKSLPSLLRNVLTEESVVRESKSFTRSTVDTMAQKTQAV
Description: Antagonist activity at C5a receptor in human PMNC assessed as inhibition of C5a-induced chemotaxis at 1000 nM after 2 hrs by microtiter format trans-well migration assay. The class given is functional. The method, boiled down:
as §1

Data set [13] concerns the target T2, C5a anaphylatoxin chemotactic receptor 1 (Homo sapiens). Description: Antagonist activity at C5a receptor in human PMNC assessed as inhibition of C5a-induced chemotaxis at 0.01 nM after 2 hrs by microtiter format trans-well migration assay. The class given is functional. The method, boiled down:
as §1

The subject of data set [14] is THP-1. The experiment in a line: Endogenous chemoattractant activity at human THP1 cells assessed as cell migration at 1000 uM after 2 hrs by microtiter format trans-well migration assay. The class given is functional.
Data set [15] is described as follows: Antagonist activity at Interleukin-8 receptor in human PMNC assessed as inhibition of CXCL8-induced chemotaxis at 100 nM after 2 hrs by microtiter format trans-well migration assay. Format: functional. The method, boiled down:
as §1

Data set [16] has as its system THP-1. Description: Endogenous chemoattractant activity at human THP1 cells assessed as cell migration at 0.01 nM after 2 hrs by microtiter format trans-well migration assay. The class given is functional.
Data set [17] deals with THP-1. Description: Toxicity in human THP1 cells assessed as change in cell size at 1000 nM by forward scatter flow cytometry relative to control. The class given is cell-based. The following applies: thp-1, 1 µM.
The test system of data set [18] is Mus musculus. The experiment in a line: Antiinflammatory activity in mouse assessed as inhibition of LPS-induced TNFalpha upregulation at 0.0025 mg, sc measured 2 hrs after LPS challenge. The class given is functional. The method, boiled down: (§2)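 Murine sublethal endotoxemia: LPS given intraperitoneally, with serum TNF-α measured 2 h after the LPS injection as the end point. Compound was given subcutaneously or orally. Vehicle was 0.6% DMSO and 1% carboxymethylcellulose (final concentrations) in sterile water. Effect is reported as % relative to control.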

Data set [19] relates to Mus musculus. Description: Antiinflammatory activity in mouse assessed as inhibition of LPS-induced TNFalpha upregulation at 0.075 mg, po measured 2 hrs after LPS challenge. Format: functional. The method, boiled down:
as §2

The test system of data set [20] is Mus musculus. Description: Antiinflammatory activity in po dosed mouse assessed as inhibition of LPS-induced TNFalpha upregulation measured 2 hrs after LPS challenge. Format: functional.
Data set [21] in a line: Cmax in Sprague-Dawley rat at 3 mg/kg, po administered as single dose. Conditions: in vivo. The class given is ADME, organism-based. On the set-up: dose 3 mg/kg, route oral. The essentials:
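Male Sprague-Dawley rats, three per compound, receive a single oral dose by gavage in 1% carboxymethylcellulose in 0.9% saline, with food and water ad libitum. Plasma is sampled from 5 to 480 min and drug is quantified by positive-mode LC/MS/MS after acetonitrile/formic acid extraction. The lower limit of quantitation is about 2 ng/mL. Exposure is AUC(0→t) by the linear/log trapezoidal rule, and F is oral fractional bioavailability.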

Data set [22] in a line: AUC (0 to t) in Sprague-Dawley rat at 3 mg/kg, po administered as single dose. Format: ADME, organism-based. On the set-up: dose 3 mg/kg, route oral. Conditions: plasma. The essentials: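 Male Sprague-Dawley rats, three per compound per route, single dose. IV vehicle 5% DMSO in 0.9% saline; oral gavage vehicle 1% carboxymethylcellulose in 0.9% saline; fed ad libitum. Plasma taken 5–480 min post-dose, extracted with 0.1% formic acid in acetonitrile, quantified by LC/MS/MS (positive mode). AUC(0–t) by linear/log trapezoidal rule; IV curve back-extrapolated assuming initial volume 0.26 L/kg.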

Sequence of C-C chemokine receptor type 5 (Homo sapiens) (P51681 whole entry, looked up): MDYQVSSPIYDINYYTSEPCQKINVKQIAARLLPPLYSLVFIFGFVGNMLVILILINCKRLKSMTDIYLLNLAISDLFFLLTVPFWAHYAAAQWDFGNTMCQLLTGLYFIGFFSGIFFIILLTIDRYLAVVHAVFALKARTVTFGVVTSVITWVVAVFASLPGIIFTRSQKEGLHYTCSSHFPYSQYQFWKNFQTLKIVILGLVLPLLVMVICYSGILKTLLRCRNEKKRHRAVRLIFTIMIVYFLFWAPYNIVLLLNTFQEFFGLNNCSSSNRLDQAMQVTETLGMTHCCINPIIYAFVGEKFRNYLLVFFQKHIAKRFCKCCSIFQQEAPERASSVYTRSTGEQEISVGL
Sequence of C-C chemokine receptor type 2 (Homo sapiens) (P41597 whole entry, looked up): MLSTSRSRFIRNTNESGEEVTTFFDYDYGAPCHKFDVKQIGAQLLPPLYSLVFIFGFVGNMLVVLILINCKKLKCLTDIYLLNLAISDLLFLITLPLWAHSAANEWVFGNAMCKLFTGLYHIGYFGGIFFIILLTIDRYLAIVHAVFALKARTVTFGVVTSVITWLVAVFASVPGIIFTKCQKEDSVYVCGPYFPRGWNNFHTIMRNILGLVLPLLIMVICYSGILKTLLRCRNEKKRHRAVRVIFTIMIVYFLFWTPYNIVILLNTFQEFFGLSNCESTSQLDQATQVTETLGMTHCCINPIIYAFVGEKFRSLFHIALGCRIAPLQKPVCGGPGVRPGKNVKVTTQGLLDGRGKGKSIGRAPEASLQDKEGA

Broadly, the inhibition is the change of the read-out against control, counted positive when it falls. As a reminder, the ED50 is the dose that gives a 50% effect, or the effect in half of the subjects. Usually Cmax stands for the maximum level reached in the sampled fluid or tissue. As a reminder, the AUC(0-t) is the area under the concentration-time curve up to a stated or last time point. As for `CCCCCCCCCCC(C)(C)C(=O)N[C@H]1CCCCNC1=O`, the inhibition in data set [1] was 53.5%; in [2] it was 99.5%; in [3] it was 43%; in [4] it was 100%; in data set [5], 92.5%; in [6] it was 56%. Further, the inhibition in data set [7] was determined as 16.5%; in [8] it was 107%; in data set [12], 26%; in data set [13], 20%. For the same compound, in data set [9], the inhibition at 0.001 µM is 71%. For the same compound, the inhibition at 0.0001 µM in data set [10] was determined as 12.5%. The inhibition at 10 pM in [11] is -12%. In addition, the results for the Activity in [14] and in data set [16] were 1602% and 5337%, respectively. The inhibition at 0.1 µM in [15] amounted to 128%. The “fold change (FC)” value in data set [17] was determined as 1.05. In addition, the “inhibition (INH)” value was determined as 57% in data set [18] and 80% in data set [19]. Also, the ED50 in data set [20] was determined as 0.3 mg/kg. Besides, the Cmax in data set [21] is 60 ng/mL. Moreover, the AUC(0-t) in data set [22] was 183 ng·h/mL.
